Structures are written as SMILES. Activity calls are given as the source filed them. The calls are words filed in the database; no cut-off is given here.

For one data set, the system named is SK-N-MC. Briefly: Cytotoxicity against human SK-N-MC cell at 10 uM after 24 hrs by MTS assay. The class given is cell-based.
Data set [1] concerns HeLa. Briefly: Cytotoxicity against human HeLa cells at 10 uM by MTS assay. The data set is classed as cell-based. Put shortly:
(§1)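 HeLa cells at ~80% confluence, uninfected, exposed to 1–100 μM PPMO or water (mock) in serum-free DMEM-F-12 (1:1) for 24 h. MTS reagent was added for 4 h and absorbance read at 492 nm. Viability was expressed as percent of water-treated cells (set to 100%), averaged over 12 wells.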
(Tetrazolium dyes change colour on reduction, which living cells bring about.)

A further data set has as its system Vero. Briefly: Cytotoxicity against African green monkey Vero cells at 10 uM after 24 hrs by MTS assay. The class given is cell-based. To be noted: chlorocebus sabaeus.
Data set [2] has as its system HeLa. Briefly: Cytotoxicity against human HeLa cells 10 uM after 24 hrs by MTS assay. The data set is classed as cell-based. Put shortly:
as §1

The next data set relates to Poliovirus 1. In words: Antiviral activity against Human poliovirus type 1 infected in Human HeLa cell assessed as inhibition of translation at 10 ug/ml by luciferase reporter gene assay. The data set is classed as functional, organism-based. Put shortly:
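In-cell translation control: HeLa cells electroporated with 20 μg PV1-Luc replicon RNA were placed in medium with 10 μg/ml puromycin at 37°C in 5% CO2. Luciferase in lysates was read by luminometer at hourly time points after transfection. Two experiments were averaged.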

Turning to `Cc1cn([C@H]2CN(P(=O)(OC[C@@H]3CN(P(=O)(OC[C@@H]4CN(P(=O)(OC[C@@H]5CN(P(=O)(OC[C@@H]6CN(P(=O)(OC[C@@H]7CN(P(=O)(OC[C@@H]8CN(P(=O)(OC[C@@H]9CN(P(=O)(OC[C@@H]%10CN(P(=O)(OC[C@@H]%11CN(P(=O)(OC[C@@H]%12CN(P(=O)(OC[C@@H]%13CN(P(=O)(OC[C@@H]%14CN(P(=O)(OC[C@@H]%15CN(P(=O)(OC[C@@H]%16CN(P(=O)(OC[C@@H]%17CN(P(=O)(OC[C@@H]%18CN(P(=O)(OC[C@@H]%19CN(P(=O)(OC[C@@H]%20CN(P(=O)(OC[C@@H]%21CN(P(=O)(OC[C@@H]%22CNC[C@H](n%23cnc%24c(N)ncnc%24%23)O%22)N(C)C)C[C@H](n%22cc(C)c(=O)[nH]c%22=O)O%21)N(C)C)C[C@H](n%21ccc(N)nc%21=O)O%20)N(C)C)C[C@H](n%20cnc%21c(N)ncnc%21%20)O%19)N(C)C)C[C@H](n%19cc(C)c(=O)[nH]c%19=O)O%18)N(C)C)C[C@H](n%18cc(C)c(=O)[nH]c%18=O)O%17)N(C)C)C[C@H](n%17cnc%18c(=O)[nH]c(N)nc%18%17)O%16)N(C)C)C[C@H](n%16cnc%17c(=O)[nH]c(N)nc%17%16)O%15)N(C)C)C[C@H](n%15cnc%16c(=O)[nH]c(N)nc%16%15)O%14)N(C)C)C[C@H](n%14cnc%15c(N)ncnc%15%14)O%13)N(C)C)C[C@H](n%13cc(C)c(=O)[nH]c%13=O)O%12)N(C)C)C[C@H](n%12cnc%13c(=O)[nH]c(N)nc%13%12)O%11)N(C)C)C[C@H](n%11cnc%12c(=O)[nH]c(N)nc%12%11)O%10)N(C)C)C[C@H](n%10cnc%11c(N)ncnc%11%10)O9)N(C)C)C[C@H](n9cnc%10c(=O)[nH]c(N)nc%109)O8)N(C)C)C[C@H](n8cc(C)c(=O)[nH]c8=O)O7)N(C)C)C[C@H](n7ccc(N)nc7=O)O6)N(C)C)C[C@H](n6cnc7c(N)ncnc76)O5)N(C)C)C[C@H](n5cnc6c(=O)[nH]c(N)nc65)O4)N(C)C)C[C@H](n4ccc(N)nc4=O)O3)N(C)C)C[C@@H](COP(=O)(N(C)C)N3CCN(C(=O)CCNC(=O)CCCCCNC(=O)[C@H](CCCNC(=N)N)NC(=O)CCCCCNC(=O)[C@H](CCCNC(=N)N)NC(=O)[C@H](CCCNC(=N)N)NC(=O)CCCCCNC(=O)[C@H](CCCNC(=N)N)NC(=O)[C@H](CCCNC(=N)N)NC(=O)CCCCCNC(=O)[C@H](CCCNC(=N)N)NC(=O)[C@H](CCCNC(=N)N)NC(=O)CCCCCNC(=O)[C@@H](N)CCCNC(=N)N)CC3)O2)c(=O)[nH]c1=O` (stereo partly specified), the Activity entry is recorded as “Non-toxic” with SK-N-MC, “Non-toxic” with HeLa [1], “Non-toxic” in the data set with Vero and “Toxic” in the data set on HeLa [2]. Besides, the result with Poliovirus 1 was inactive.

Consider `Cc1cn([C@H]2CN(P(=O)(OC[C@@H]3CN(P(=O)(OC[C@@H]4CN(P(=O)(OC[C@@H]5CN(P(=O)(OC[C@@H]6CNC[C@H](n7cnc8c(N)ncnc87)O6)N(C)C)C[C@H](n6cnc7c(N)ncnc76)O5)N(C)C)C[C@H](n5cc(C)c(=O)[nH]c5=O)O4)N(C)C)C[C@H](n4cc(C)c(=O)[nH]c4=O)O3)N(C)C)C[C@@H](COP(=O)(N(C)C)N3C[C@@H](COP(=O)(N(C)C)N4C[C@@H](COP(=O)(N(C)C)N5C[C@@H](COP(=O)(N(C)C)N6C[C@@H](COP(=O)(N(C)C)N7C[C@@H](COP(=O)(N(C)C)N8C[C@@H](COP(=O)(N(C)C)N9C[C@@H](COP(=O)(N(C)C)N%10C[C@@H](COP(=O)(N(C)C)N%11C[C@@H](COP(=O)(N(C)C)N%12C[C@@H](COP(=O)(N(C)C)N%13C[C@@H](COP(=O)(N(C)C)N%14C[C@@H](COP(=O)(N(C)C)N%15C[C@@H](COP(=O)(N(C)C)N%16C[C@@H](COP(=O)(N(C)C)N%17C[C@@H](COP(=O)(N(C)C)N%18C[C@@H](COP(=O)(N(C)C)N%19C[C@@H](COP(=O)(N(C)C)N%20C[C@@H](COP(=O)(N(C)C)N%21C[C@@H](COP(=O)(N(C)C)N%22CCN(C(=O)CCNC(=O)CCCCCNC(=O)[C@H](CCCNC(=N)N)NC(=O)CCCCCNC(=O)[C@H](CCCNC(=N)N)NC(=O)[C@H](CCCNC(=N)N)NC(=O)CCCCCNC(=O)[C@H](CCCNC(=N)N)NC(=O)[C@H](CCCNC(=N)N)NC(=O)CCCCCNC(=O)[C@H](CCCNC(=N)N)NC(=O)[C@H](CCCNC(=N)N)NC(=O)CCCCCNC(=O)[C@@H](N)CCCNC(=N)N)CC%22)O[C@@H](n%22cnc%23c(=O)[nH]c(N)nc%23%22)C%21)O[C@@H](n%21cnc%22c(=O)[nH]c(N)nc%22%21)C%20)O[C@@H](n%20cc(C)c(=O)[nH]c%20=O)C%19)O[C@@H](n%19cnc%20c(N)ncnc%20%19)C%18)O[C@@H](n%18ccc(N)nc%18=O)C%17)O[C@@H](n%17cnc%18c(N)ncnc%18%17)C%16)O[C@@H](n%16cnc%17c(N)ncnc%17%16)C%15)O[C@@H](n%15ccc(N)nc%15=O)C%14)O[C@@H](n%14ccc(N)nc%14=O)C%13)O[C@@H](n%13ccc(N)nc%13=O)C%12)O[C@@H](n%12ccc(N)nc%12=O)C%11)O[C@@H](n%11cc(C)c(=O)[nH]c%11=O)C%10)O[C@@H](n%10cnc%11c(=O)[nH]c(N)nc%11%10)C9)O[C@@H](n9cc(C)c(=O)[nH]c9=O)C8)O[C@@H](n8cnc9c(=O)[nH]c(N)nc98)C7)O[C@@H](n7ccc(N)nc7=O)C6)O[C@@H](n6cc(C)c(=O)[nH]c6=O)C5)O[C@@H](n5cnc6c(=O)[nH]c(N)nc65)C4)O[C@@H](n4cc(C)c(=O)[nH]c4=O)C3)O2)c(=O)[nH]c1=O` (stereo partly specified), for which the Activity entry is “Non-toxic” in the data set with SK-N-MC, “Non-toxic” in the data set with HeLa [1], “Non-toxic” in the data set on Vero and “Toxic” in the data set with HeLa [2]. Also, the outcome in the data set on Poliovirus 1 was inactive.

For `COc1ccc(C[C@H](N)C(=O)N[C@H]2[C@@H](O)[C@H](n3cnc4c(N(C)C)ncnc43)O[C@@H]2CO)cc1`, the result with Poliovirus 1 was Active.

(Values after ChEMBL document CHEMBL1629545, “A morpholino oligomer targeting highly conserved internal ribosome entry site sequence is able to inhibit multiple species of picornavirus” (Antimicrob Agents Chemother, 2008).)
